Measured values from different studies.
Protocols differ between the studies behind these lines.

| Structure (SMILES) | tested on | assay | conditions | quantity | result |
| --- | --- | --- | --- | --- | --- |
| O=c1[nH]c(NCc2ccc(Cl)c(Cl)c2)nc2ncn(CCN3CCOCC3)c12 | Eggerthella lenta | microbial growth, agar dilution | 48 h | MIC | > 32 mg/L |
| Cc1ccc(C(CS(=O)(=O)c2ccccc2)=NNC2=NC(=O)C(=NNc3ccc([N+](=O)[O-])cc3)S2)cc1 | SK-MEL-23 | cell growth or viability, MTT | 6.3 µM, 48 h | viability | 56.6% |
| Cc1cc(Nc2ncc(Cl)c(Nc3ccccc3S(=O)(=O)C(C)C)n2)c(OC(C)C)cc1C1CCNCC1 | NCI-H2228 | cell growth or viability, MTT | 5 µg/mL, 72 h | inhibition | 93.5% |
| CCCCCc1ccc(-c2cnc3c(n2)CCCC3)cc1 | Haemonchus contortus | parasite motility | 72 h, larva | IC50 | 14.4 µM |
| Cc1ccc(C(CS(=O)(=O)c2ccccc2)=NNC2=NC(=O)C(=NNc3ccccc3)S2)cc1 | SK-MEL-23 | cell growth or viability, MTT | 6.3 µM, 48 h | viability | 36.3% |
| CCc1cc(Nc2cc(=O)n(CCCCO)c(=O)[nH]2)ccc1C | Eggerthella lenta | microbial growth, agar dilution | 48 h | MIC | > 32 mg/L |
| CCCCOc1ccc(-c2cnc3c(n2)CCCC3)cc1 | Haemonchus contortus | parasite motility | 72 h, larva | IC50 | 6.9 µM |
| Cc1ccc(C(CS(=O)(=O)c2ccccc2)=NN=C2N=C(c3ccc(Br)cc3)CS2)cc1 | SK-MEL-23 | cell growth or viability, MTT | 25 µM, 48 h | viability | 54.9% |
| CCCCc1cccc(-c2cnc3c(n2)CCCC3)c1 | Haemonchus contortus | parasite motility | 48 h, larva | IC50 | 23.3 µM |
| O=C(Nc1ccccc1-c1ccc(F)c(F)c1)c1nccnc1C(F)(F)F | Cladosporium cucumerinum | microbial growth |  | EC50 | < 0.1 mg/L |
| CCCCOc1cccc(-c2cnc3c(n2)CCCC3)c1 | Haemonchus contortus | parasite motility | 24 h, larva | IC50 | ~49.5 µM |
| C[C@@H](Oc1cc(-c2cnn(C3CCNCC3)c2)cnc1N)c1c(Cl)ccc(F)c1Cl | NCI-H2228 | cell growth or viability, MTT | 0.04 µg/mL, 72 h | inhibition | 45.9% |
